# pIC50, pKi: −log10 of the molar value. “Also recorded” adds a separate entry of the source.
# Columns and labels:
# [1] = molecular target: T1, ATM (Homo sapiens, UniProt Q13315); assay: Biochemical inhibition of ATR and related kinases
# [2] = molecular target: T2, DNA-PK (Homo sapiens, UniProt P78527); assay: Biochemical inhibition of ATR and related kinases
# [3] = molecular target: mTOR (Homo sapiens, UniProt P42345); assay: Biochemical inhibition of ATR and related kinases
# [4] = molecular target: PI3Kγ (Homo sapiens, UniProt P48736); assay: Biochemical inhibition of ATR and related kinases
# [5] = molecular target: T1, ATM; assay: Cellular inhibition of ATR and related kinases; assay type: cell-based
# [6] = molecular target: T2, DNA-PK; assay: Cellular inhibition of ATR and related kinases; assay type: cell-based
# [7] = tested on: phospho-Ser345-Chk1; assay: Immunoblot for Chk1 phosphorylation; assay type: cell-based; settings: VE-822 80 nM; gemcitabine 100 nM, XRT 6 Gy; PDAC cells
# Outline: (§1)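 Lysates were taken 2 h post-XRT or 4 h post-gemcitabine, after cold PBS rinse, in reducing Triton lysis buffer. Phospho-Chk1 antibody was used at 1:1000; β-actin was the loading control.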
# [8] = tested on: ATM, Chk2 or DNA-PK phosphorylation; assay: Immunoblot for ATM/Chk2 and DNA-PK phosphorylation; assay type: cell-based; settings: VE-822 80 nmol/L; XRT 6 Gy
# [9] = tested on: PDAC cells (PSN-1, MiaPaCa-2, PancM); assay: Clonogenic survival assay, pancreatic cancer cells; assay type: cell-based
# [10] = tested on: fibroblasts (HFL-1, MRC5); assay: Clonogenic survival assay, normal fibroblasts; assay type: cell-based, human; settings: VE-822 80 nM
# [11] = tested on: phospho-Ser345-Chk1 in HFL-1 normal fibroblasts; assay: Phospho-Chk1; assay type: cell-based, human; settings: VE-822 80 nM
# Outline: as §1
# [12] = tested on: human dermal microvascular endothelial cells (HDMECs); assay: Capillary tube formation; assay type: cell-based; settings: VE-822 80 nM; XRT 6 Gy or gemcitabine 50 nM
# [13] = tested on: PSN-1 and MiaPaCa-2 cells; assay: Analysis of γH2AX, 53BP1 and Rad51 foci; assay type: cell-based
# [14] = tested on: PSN-1 and MiaPaCa-2 cells; assay: Cell-cycle assay; assay type: cell-based
# [15] = tested on: PSN-1 cells; assay: Apoptosis in vitro assay; assay type: cell-based; settings: for apoptosis, single agent: VE-822 80 nM or gemcitabine 10 nM, 48 h after XRT time point
# Outline: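 For PSN-1 cells, gemcitabine (10 nM) was given 24 h pre-XRT, then replaced with fresh medium. […] Cells were analysed at 48 h post-XRT by Annexin V-FITC/PI flow cytometry to separate early apoptotic from necrotic cells.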
# [16] = tested on: phospho-Ser-345-Chk1 in PSN-1 xenografts; assay: Chk1 phosphorylation; assay type: in vivo, mice; settings: VE-822 60 mg/kg d0, 1; gemcitabine 100 mg/kg d0; XRT 6 Gy d1; 2 h post-XRT
# [17] = tested on: PSN-1 xenografts; assay: Tumor growth delay, PSN-1 xenografts; assay type: in vivo, mice
# Outline: (§2)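 Female Balb/c nude mice were inoculated s.c. with 10^6 cells in serum-free medium plus Matrigel and randomized at ~80 mm3 (day 0). […] Tumor volume was tracked to 600 mm3 (TV600); n=4–5.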
# [18] = tested on: MiaPaCa-2 xenografts; assay: Tumor growth delay, MiaPaCa-2 xenografts; assay type: in vivo, mice; settings: experiment III
# Outline: as §2
# [19] = Body weight of mice in growth delay experiments; assay type: in vivo
# [20] = tested on: small intestine (jejunum); assay: Intestinal damage after abdominal XRT; assay type: in vivo, mice
# [21] = tested on: tumor xenograft vessel density; assay: Tumor vessel density; assay type: in vivo, mice
# Outline: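 Frozen xenograft tumors were cut into 10-μm sections, treated with 0.3% H2O2 for 20 min, then blocked in TNB for 30 min. Sections were stained 1 h with rat anti-mouse CD31 (1:50), then anti-rat […]. Vessels per field were counted in five random viable 10× fields per tumor, n=4–5 tumors per group.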
# [22] = tested on: γH2AX in PSN-1 tumor xenografts; assay: SPECT imaging of γH2AX in pancreatic tumor xenografts; assay type: in vivo, mice
# Outline: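 111In-DTPA–anti-γH2AX-Tat was injected 2 h before radiation, and SPECT/CT was run at 24 h post-XRT. Tumor uptake came from volume-of-interest analysis as %ID/g; organs were then removed, weighed and counted.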
# T1 sequence (Q13315 whole entry, species assumed): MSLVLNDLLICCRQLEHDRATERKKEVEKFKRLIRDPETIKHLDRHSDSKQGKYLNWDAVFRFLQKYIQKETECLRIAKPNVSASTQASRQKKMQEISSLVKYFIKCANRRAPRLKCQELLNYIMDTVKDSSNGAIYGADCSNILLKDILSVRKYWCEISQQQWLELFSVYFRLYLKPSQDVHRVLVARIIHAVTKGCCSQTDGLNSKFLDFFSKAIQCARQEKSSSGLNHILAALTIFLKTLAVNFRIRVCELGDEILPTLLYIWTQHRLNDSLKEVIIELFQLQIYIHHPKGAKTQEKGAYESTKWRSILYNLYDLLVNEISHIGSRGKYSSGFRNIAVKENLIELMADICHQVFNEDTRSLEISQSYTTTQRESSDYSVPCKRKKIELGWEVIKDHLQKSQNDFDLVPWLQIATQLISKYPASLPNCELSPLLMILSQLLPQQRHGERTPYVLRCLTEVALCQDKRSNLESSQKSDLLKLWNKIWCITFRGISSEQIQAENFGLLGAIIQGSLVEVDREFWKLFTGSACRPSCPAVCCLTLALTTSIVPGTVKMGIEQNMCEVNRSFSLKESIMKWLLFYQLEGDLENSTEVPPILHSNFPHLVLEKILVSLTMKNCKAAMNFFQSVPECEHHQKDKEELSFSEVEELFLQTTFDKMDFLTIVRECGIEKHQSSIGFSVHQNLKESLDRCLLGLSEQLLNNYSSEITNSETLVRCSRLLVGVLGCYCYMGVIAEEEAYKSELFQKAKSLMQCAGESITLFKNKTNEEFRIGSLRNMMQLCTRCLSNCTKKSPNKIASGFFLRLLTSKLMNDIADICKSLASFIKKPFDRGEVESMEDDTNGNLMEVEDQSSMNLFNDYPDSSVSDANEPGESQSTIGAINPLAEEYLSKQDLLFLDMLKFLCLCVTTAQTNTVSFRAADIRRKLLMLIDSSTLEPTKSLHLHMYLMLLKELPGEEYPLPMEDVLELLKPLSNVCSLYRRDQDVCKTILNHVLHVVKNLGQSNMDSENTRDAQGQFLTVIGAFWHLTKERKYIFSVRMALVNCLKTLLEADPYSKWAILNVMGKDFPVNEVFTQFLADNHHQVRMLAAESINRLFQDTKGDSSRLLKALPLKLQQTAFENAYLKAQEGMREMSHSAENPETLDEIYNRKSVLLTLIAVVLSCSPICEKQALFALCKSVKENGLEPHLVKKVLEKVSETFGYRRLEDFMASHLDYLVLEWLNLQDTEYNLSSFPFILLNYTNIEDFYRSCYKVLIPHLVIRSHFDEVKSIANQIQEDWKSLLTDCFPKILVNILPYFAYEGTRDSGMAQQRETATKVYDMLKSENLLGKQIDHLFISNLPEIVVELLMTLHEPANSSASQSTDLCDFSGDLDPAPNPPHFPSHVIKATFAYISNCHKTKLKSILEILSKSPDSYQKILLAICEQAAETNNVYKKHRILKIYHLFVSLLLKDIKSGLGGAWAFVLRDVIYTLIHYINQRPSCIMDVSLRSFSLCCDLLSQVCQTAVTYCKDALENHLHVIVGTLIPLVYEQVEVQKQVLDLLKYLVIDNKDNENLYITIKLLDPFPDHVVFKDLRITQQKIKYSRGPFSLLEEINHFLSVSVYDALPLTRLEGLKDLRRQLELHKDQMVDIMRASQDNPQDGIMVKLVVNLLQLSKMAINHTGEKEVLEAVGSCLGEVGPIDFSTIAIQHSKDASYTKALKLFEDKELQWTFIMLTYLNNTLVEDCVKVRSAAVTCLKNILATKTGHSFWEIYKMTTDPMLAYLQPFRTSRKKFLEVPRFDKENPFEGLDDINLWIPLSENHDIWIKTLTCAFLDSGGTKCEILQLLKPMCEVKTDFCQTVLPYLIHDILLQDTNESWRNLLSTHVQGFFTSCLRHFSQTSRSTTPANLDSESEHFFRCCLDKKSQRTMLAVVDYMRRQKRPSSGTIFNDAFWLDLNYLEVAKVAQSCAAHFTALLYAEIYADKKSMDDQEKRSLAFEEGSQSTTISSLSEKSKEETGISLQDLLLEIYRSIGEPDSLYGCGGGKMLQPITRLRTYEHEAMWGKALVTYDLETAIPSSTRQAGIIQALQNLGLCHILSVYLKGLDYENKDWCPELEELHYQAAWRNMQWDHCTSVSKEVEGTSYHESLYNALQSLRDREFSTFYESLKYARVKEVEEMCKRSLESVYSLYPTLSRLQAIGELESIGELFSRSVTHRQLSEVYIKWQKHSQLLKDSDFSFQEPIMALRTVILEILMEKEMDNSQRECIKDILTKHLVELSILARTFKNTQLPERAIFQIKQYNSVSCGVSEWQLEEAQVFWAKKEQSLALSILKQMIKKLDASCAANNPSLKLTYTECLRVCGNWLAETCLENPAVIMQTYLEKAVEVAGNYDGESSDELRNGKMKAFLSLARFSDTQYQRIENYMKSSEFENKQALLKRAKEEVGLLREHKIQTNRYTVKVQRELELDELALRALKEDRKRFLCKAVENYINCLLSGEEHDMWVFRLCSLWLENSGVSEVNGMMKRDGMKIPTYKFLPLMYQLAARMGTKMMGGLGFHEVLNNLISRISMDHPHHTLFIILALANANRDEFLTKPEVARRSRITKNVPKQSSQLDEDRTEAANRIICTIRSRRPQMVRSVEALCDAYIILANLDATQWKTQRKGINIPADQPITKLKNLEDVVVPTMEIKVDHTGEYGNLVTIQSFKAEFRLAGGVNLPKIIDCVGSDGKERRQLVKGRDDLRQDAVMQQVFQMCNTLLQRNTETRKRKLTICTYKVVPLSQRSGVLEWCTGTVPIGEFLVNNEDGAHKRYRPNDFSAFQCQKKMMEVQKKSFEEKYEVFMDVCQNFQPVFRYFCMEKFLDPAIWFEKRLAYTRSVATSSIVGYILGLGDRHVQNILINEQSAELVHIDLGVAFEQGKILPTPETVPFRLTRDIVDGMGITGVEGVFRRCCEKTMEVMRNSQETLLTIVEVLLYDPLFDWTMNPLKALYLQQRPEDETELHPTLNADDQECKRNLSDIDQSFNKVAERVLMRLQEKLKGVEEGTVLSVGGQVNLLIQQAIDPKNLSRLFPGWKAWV
# Sequence of PI3Kγ (P48736 whole entry, species assumed): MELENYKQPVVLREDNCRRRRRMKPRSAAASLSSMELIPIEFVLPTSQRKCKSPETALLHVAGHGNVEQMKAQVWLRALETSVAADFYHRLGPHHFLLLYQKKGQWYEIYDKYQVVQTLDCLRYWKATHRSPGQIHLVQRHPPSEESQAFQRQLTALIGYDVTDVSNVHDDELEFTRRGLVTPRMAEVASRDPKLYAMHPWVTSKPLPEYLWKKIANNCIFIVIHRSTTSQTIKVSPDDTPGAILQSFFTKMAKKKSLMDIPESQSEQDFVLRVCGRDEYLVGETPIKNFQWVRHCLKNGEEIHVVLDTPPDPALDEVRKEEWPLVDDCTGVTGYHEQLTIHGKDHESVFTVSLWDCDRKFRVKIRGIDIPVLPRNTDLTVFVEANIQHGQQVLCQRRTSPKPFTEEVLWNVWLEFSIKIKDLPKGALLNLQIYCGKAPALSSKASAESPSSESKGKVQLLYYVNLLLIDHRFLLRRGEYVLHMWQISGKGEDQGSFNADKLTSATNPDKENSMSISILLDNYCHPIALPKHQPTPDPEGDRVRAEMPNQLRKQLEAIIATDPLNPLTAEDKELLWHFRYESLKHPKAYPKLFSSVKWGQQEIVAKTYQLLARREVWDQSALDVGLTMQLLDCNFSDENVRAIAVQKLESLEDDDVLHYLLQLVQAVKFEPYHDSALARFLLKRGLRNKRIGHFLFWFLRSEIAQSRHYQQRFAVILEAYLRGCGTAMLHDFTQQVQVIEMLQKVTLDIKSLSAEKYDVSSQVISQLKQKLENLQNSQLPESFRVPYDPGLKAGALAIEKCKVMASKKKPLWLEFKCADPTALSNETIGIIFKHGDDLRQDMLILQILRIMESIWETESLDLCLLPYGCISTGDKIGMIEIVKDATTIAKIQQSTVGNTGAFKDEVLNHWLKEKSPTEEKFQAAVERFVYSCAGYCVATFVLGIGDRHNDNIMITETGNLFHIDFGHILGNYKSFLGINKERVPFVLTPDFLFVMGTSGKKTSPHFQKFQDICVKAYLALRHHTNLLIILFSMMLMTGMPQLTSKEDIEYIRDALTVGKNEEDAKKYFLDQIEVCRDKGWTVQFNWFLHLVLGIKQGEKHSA
structure (smiles),measurement,setting,value
CNCc1ccc(-c2cc(-c3nc(-c4ccc(S(=O)(=O)C(C)C)cc4)cnc3N)on2)cc1 [VE-822],pKi,[1],7.47
same,pKi,[2],< 5.40
same,pKi,[3],< 6.00
same,pKi,[4],6.66
same,pIC50,[5],5.59
same,pIC50,[6],4.74
same,"phospho-Ser345-Chk1 after gemcitabine, XRT or both",[7],reduced phospho-Ser345-Chk1
same,"ATM, Chk2 or DNA-PK phosphorylation in response to radiation",[8],"did not inhibit ATM, Chk2 or DNA-PK phosphorylation"
same,clonogenic survival of irradiated PDAC,"[9]; VE-822 80 nM, 1 h before until 18 h post-XRT",decreased survival of irradiated PDAC
same,reduction of survival after chemoradiotherapy (triple combination),"[9]; gemcitabine 10 or 5 nM 24 h, VE-822 80 nM, XRT 4 Gy",dramatically more after chemoradiotherapy
same,reduction of survival on adding VE-822 to gemcitabine,"[9]; gemcitabine 24 h, then VE-822 80 nM 18 h",2–3 fold
same,clonogenic survival of normal fibroblasts after XRT or gemcitabine,[10],did not alter clonogenic survival of fibroblasts
same,"phospho-Ser345-Chk1 after gemcitabine, XRT or chemoradiotherapy",[11],reduced phospho-Ser345-Chk1
same,tube formation after XRT or gemcitabine,[12],did not modify tube formation
same,residual γH2AX and 53BP1 foci,"[13]; VE-822 80 nM 1 h before XRT 6 Gy, 24 h post-XRT, vs XRT",increased XRT-induced residual γH2AX and 53BP1 foci
same,Rad51 foci,"[13]; VE-822 80 nM pre-treatment, XRT 6 Gy, 6 h post-XRT",decreased Rad51 foci after XRT
same,"γH2AX, 53BP1 or Rad51 foci, VE-822 alone",[13]; VE-822 alone (data not shown),"no effect on γH2AX, 53BP1 or Rad51 foci"
same,XRT-enriched G2/M-phase-fraction,[14]; VE-822 80 nM + XRT 6 Gy,abrogated by co-treatment with VE-822
same,"cell-cycle distribution, VE-822 alone","[14]; VE-822 80 nM, 12 h and 24 h",increased the G1-phase-fraction
same,gemcitabine-induced S-phase arrest,[14]; gemcitabine 10 nM then VE-822 80 nM,not affected by VE-822
same,"apoptosis, single agent",[15],little effect
same,"apoptosis, combinations of VE-822, XRT and/or gemcitabine","[15]; VE-822 80 nM, XRT 6 Gy, gemcitabine 10 nM, strongest in triple combination",enhanced early and late apoptosis
same,phospho-Ser-345-Chk1 in xenografts after DNA-damaging agents,[16],inhibited phospho-Ser-345-Chk1 in xenografts
same,"tumor growth, VE-822 alone","[17]; experiment I, 60 mg/kg days 0–5",no effect on tumor growth
same,"TV600 (time to 600 mm^3), XRT plus VE-822 vs XRT alone","[17]; experiment I, 60 mg/kg for 6 or 4 days, 6 Gy day 1, P<0.001",more than doubled the TV600 of XRT alone
same,"tumor regrowth, VE-822 + fractionated XRT vs fractionated XRT","[17]; experiment II, 60 mg/kg days 0–5, 5 x 2 Gy days 1–5, P<0.001",significantly delayed regrowth compared with XRT1–5
same,radiosensitisation (TV400) with intermittent dosing,"[17]; experiment IV, 15, 30 and 60 mg/kg, days 0, 2 and 4, 6 Gy",dose-dependent radiosensitisation response
same,"tumor growth delay, gemcitabine + XRT + VE-822 vs gemcitabine + XRT","[17]; experiment V, P<0.001",substantially prolonged the tumor growth delay compared with the Gem0XRT1 group
same,"tumor growth delay, VE-822 + XRT vs XRT","[17]; experiment V, VE-822 60 mg/kg d1, 3, 5, XRT d1, P<0.05",significantly longer compared with the XRT1 group
same,"TV400, gemcitabine + VE-822 vs gemcitabine alone","[17]; experiment V, gemcitabine 100 mg/kg d0, VE-822 60 mg/kg d1, 3, 5, P>0.05",did not significantly increase TV400 compared with gemcitabine alone
same,"tumor growth, VE-822 alone vs control",[18]; 60 mg/kg days 0–5,no statistical change in tumor growth
same,"tumors that regrew, VE-822 + XRT","[18]; 60 mg/kg days 0–5, 6 Gy day 1, n=4",2/4
same,"TV600 of regrowing tumors, VE-822 + XRT vs XRT","[18]; two regrowing tumors, P<0.001",significantly longer than the TV600 for the XRT1 group
same,body weight,[19]; growth delay experiment I,No body weight loss
same,body weight,[19]; growth delay experiment II,no effects on body weight
same,body weight,[19]; growth delay experiment III,no weight loss
same,body weight,[19]; growth delay experiment IV,No weight loss
same,body weight,[19]; growth delay experiment V,no weight loss
same,"villus tip loss and villi length, VE-822 + XRT vs XRT alone","[20]; 60 mg/kg days 0, 2, 4, 6 Gy day 0, day 5",did not increase villus tip loss or villi shortening
same,"body weight loss, combination vs XRT-only",[20]; abdominal XRT 6 Gy,equivalent body weight loss
same,"vessel density, addition of VE-822 and/or XRT to gemcitabine",[21]; growth delay experiment V,did not alter vessel density significantly
same,"vessel density, VE-822 alone or with XRT",[21]; growth delay experiments I-III,did not alter vessel density
same,"tumor uptake of 111In-DTPA–anti-γH2AX-Tat, VE-822 alone",[22]; 60 mg/Kg days 0 and 1,no elevation in uptake
same,"tumor uptake of 111In-DTPA–anti-γH2AX-Tat, VE-822 plus XRT, higher compared with XRT","[22]; 60 mg/Kg days 0 and 1, 6 Gy day 1, 24 h post-XRT, P<0.05",44%
"Nc1ccn([C@@H]2O[C@H](CO)[C@@H](O)C2(F)F)c(=O)n1 [gemcitabine, reference compound]","apoptosis, single agent",[15],increased apoptosis slightly
same,"tumor growth, gemcitabine alone",[17]; 100 mg/kg i.p. day 0,did not alter tumor growth significantly; also recorded: does not itself lead to tumor growth delay
same,"tumor growth delay, gemcitabine + XRT vs gemcitabine","[17]; experiment V, P<0.05",increased tumor growth delay compared with Gem0
same,vessel density after gemcitabine,[21]; growth delay experiment V,significantly reduced vessel density
